Reference: ChEMBL document CHEMBL1124386, “Selective thyromimetics. Cardiac-sparing thyroid hormone analogues containing 3'-arylmethyl substituents” (J Med Chem, 1989)
The source made the active and inactive calls. The calls are words filed in the database; no cut-off is given here.

Tested on: Thyroid hormone receptor (Rattus norvegicus)
Assay: Binding affinity to thyroid hormone receptor, relative to 3,5,3' triiodothyronine receptor, in isolated nuclei of heart
Conditions: not given

Structure (SMILES) | Relative IC50
Nc1ccc(Cc2cc(Oc3c(I)cc(C[C@H](N)C(=O)O)cc3I)ccc2O)cc1 | 1.1
N[C@@H](Cc1cc(I)c(Oc2ccc(O)c(Cc3ccc([N+](=O)[O-])cc3)c2)c(I)c1)C(=O)O | 64
N[C@@H](Cc1cc(I)c(Oc2ccc(O)c(Cn3ccc(=O)cc3)c2)c(I)c1)C(=O)O | 0.4
N[C@@H](Cc1cc(I)c(Oc2ccc(O)c(Cc3ccc(O)cn3)c2)c(I)c1)C(=O)O | 15
Cc1cc(Cc2cc(Oc3c(I)cc(C[C@H](N)C(=O)O)cc3I)ccc2O)ccc1O | 9.7
N[C@@H](Cc1cc(I)c(Oc2ccc(O)c(Cc3ccc(O)nn3)c2)c(I)c1)C(=O)O | 4

Tested on: Rattus norvegicus
Assay: Percent increase in oxygen consumption after seven daily doses of test compound given perorally, with concentration of compound at 0.1 mg/kg
Type: functional
Conditions: dose 10 mg/kg; route oral; in the assay text read “10 mg/kg” for “0.1 mg/kg”
Summary of the method: (§1)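 Euthyroid rats given seven daily doses, intramuscular or oral, by line; whole-body oxygen consumption measured as percent increase in metabolic rate.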

Structure (SMILES) | Increase [%]
N[C@@H](Cc1cc(I)c(Oc2ccc(O)c(Cc3ccc(O)nn3)c2)c(I)c1)C(=O)O | 20

Tested on: Rattus norvegicus
Assay: Potency for induction of GPDH (mitochondrial cytochrome C 3-phosphoglycerate oxidoreductase) was measured 48 hr after single im injection relative to T3 in heart; LM=low maximal response after 2 daily doses of 50 mg/kg
Type: functional, organism-based
Design: dose 50 mg/kg
Conditions: filed as partial agonist

Structure (SMILES) | Relative ED50
N[C@@H](Cc1cc(I)c(Oc2ccc(O)c(Cc3ccc(O)cn3)c2)c(I)c1)C(=O)O | Partial agonist

Tested on: Rattus norvegicus
Assay: Potency for induction of GPDH (mitochondrial cytochrome C 3-phosphoglycerate oxidoreductase) was measured 48 hr after single im injection relative to T3 in liver; LM=low maximal response after 2 daily doses of 50 mg/kg
Type: functional, organism-based
Design: dose 50 mg/kg
Conditions: filed as partial agonist

Structure (SMILES) | Relative ED50
N[C@@H](Cc1cc(I)c(Oc2ccc(O)c(Cc3ccc([N+](=O)[O-])cc3)c2)c(I)c1)C(=O)O | Partial agonist
Cc1cc(Cc2cc(Oc3c(I)cc(C[C@H](N)C(=O)O)cc3I)ccc2O)ccc1O | Partial agonist

Tested on: Rattus norvegicus
Assay: In vivo binding affinity for 3,5,3' triiodothyronine receptor of liver nuclei 1 hour after intravenous administration
Type: organism-based
Conditions: not given

Structure (SMILES) | Relative ID50
Nc1ccc(Cc2cc(Oc3c(I)cc(C[C@H](N)C(=O)O)cc3I)ccc2O)cc1 | 0.21
N[C@@H](Cc1cc(I)c(Oc2ccc(O)c(Cc3ccc([N+](=O)[O-])cc3)c2)c(I)c1)C(=O)O | 9.8
N[C@@H](Cc1cc(I)c(Oc2ccc(O)c(Cn3ccc(=O)cc3)c2)c(I)c1)C(=O)O | 2.7
N[C@@H](Cc1cc(I)c(Oc2ccc(O)c(Cc3ccc(O)cn3)c2)c(I)c1)C(=O)O | 31
Cc1cc(Cc2cc(Oc3c(I)cc(C[C@H](N)C(=O)O)cc3I)ccc2O)ccc1O | 0.35
N[C@@H](Cc1cc(I)c(Oc2ccc(O)c(Cc3ccc(O)nn3)c2)c(I)c1)C(=O)O | 38

Tested on: Rattus norvegicus
Assay: Potency for induction of GPDH (mitochondrial cytochrome C3-phosphoglycerate oxidoreductase) was measured 48 hr after single im injection relative to T3 in heart; I=inactive after 2 daily doses of 50 mg/kg
Type: functional, organism-based
Design: dose 50 mg/kg
Conditions: not given

Structure (SMILES) | Relative ED50
Nc1ccc(Cc2cc(Oc3c(I)cc(C[C@H](N)C(=O)O)cc3I)ccc2O)cc1 | inactive
N[C@@H](Cc1cc(I)c(Oc2ccc(O)c(Cn3ccc(=O)cc3)c2)c(I)c1)C(=O)O | inactive
Cc1cc(Cc2cc(Oc3c(I)cc(C[C@H](N)C(=O)O)cc3I)ccc2O)ccc1O | inactive

Tested on: Rattus norvegicus
Assay: Potency for induction of GPDH (mitochondrial cytochrome C3-phosphoglycerate oxidoreductase) was measured 48 hours after single intramuscular injection relative to T3 in liver
Type: functional
Conditions: not given

Structure (SMILES) | Relative ED50
N[C@@H](Cc1cc(I)c(Oc2ccc(O)c(Cn3ccc(=O)cc3)c2)c(I)c1)C(=O)O | 1.4
N[C@@H](Cc1cc(I)c(Oc2ccc(O)c(Cc3ccc(O)cn3)c2)c(I)c1)C(=O)O | 1.7
N[C@@H](Cc1cc(I)c(Oc2ccc(O)c(Cc3ccc(O)nn3)c2)c(I)c1)C(=O)O | 2.4

Tested on: Rattus norvegicus
Assay: Potency for induction of GPDH (mitochondrial cytochrome C3-phosphoglycerate oxidoreductase) was measured 48 hr after single im injection relative to T3 in liver; I=inactive after 2 daily doses of 50 mg/kg
Type: functional, organism-based
Design: dose 50 mg/kg
Conditions: not given

Structure (SMILES) | Relative ED50
Nc1ccc(Cc2cc(Oc3c(I)cc(C[C@H](N)C(=O)O)cc3I)ccc2O)cc1 | inactive

Species: Rattus norvegicus
Assay: Selectivity ratio of ID50 in liver and heart
Conditions: not given
Summary of the method: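 Liver/heart selectivity in rats, calculated as (relative ID50)liver divided by (relative ID50)heart, from in vivo nuclear binding 1 h after intravenous dosing.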

Structure (SMILES) | Ratio
Nc1ccc(Cc2cc(Oc3c(I)cc(C[C@H](N)C(=O)O)cc3I)ccc2O)cc1 | 9.13
N[C@@H](Cc1cc(I)c(Oc2ccc(O)c(Cc3ccc([N+](=O)[O-])cc3)c2)c(I)c1)C(=O)O | 13.8
N[C@@H](Cc1cc(I)c(Oc2ccc(O)c(Cn3ccc(=O)cc3)c2)c(I)c1)C(=O)O | 208
N[C@@H](Cc1cc(I)c(Oc2ccc(O)c(Cc3ccc(O)cn3)c2)c(I)c1)C(=O)O | 12.4
Cc1cc(Cc2cc(Oc3c(I)cc(C[C@H](N)C(=O)O)cc3I)ccc2O)ccc1O | 3.5
N[C@@H](Cc1cc(I)c(Oc2ccc(O)c(Cc3ccc(O)nn3)c2)c(I)c1)C(=O)O | 95

Tested on: Rattus norvegicus
Assay: In vivo binding affinity for 3,5,3'' triiodothyronine receptor of heart nuclei 1 hr after intravenous administration
Type: organism-based
Conditions: not given

Structure (SMILES) | Relative ID50
Nc1ccc(Cc2cc(Oc3c(I)cc(C[C@H](N)C(=O)O)cc3I)ccc2O)cc1 | 0.023
N[C@@H](Cc1cc(I)c(Oc2ccc(O)c(Cc3ccc([N+](=O)[O-])cc3)c2)c(I)c1)C(=O)O | 0.71
N[C@@H](Cc1cc(I)c(Oc2ccc(O)c(Cn3ccc(=O)cc3)c2)c(I)c1)C(=O)O | 0.013
N[C@@H](Cc1cc(I)c(Oc2ccc(O)c(Cc3ccc(O)cn3)c2)c(I)c1)C(=O)O | 2.5
Cc1cc(Cc2cc(Oc3c(I)cc(C[C@H](N)C(=O)O)cc3I)ccc2O)ccc1O | 0.1
N[C@@H](Cc1cc(I)c(Oc2ccc(O)c(Cc3ccc(O)nn3)c2)c(I)c1)C(=O)O | 0.4

Tested on: Rattus norvegicus
Assay: Potency for induction of GPDH (mitochondrial cytochrome C3-phosphoglycerate oxidoreductase) was measured 48 hours after single intramuscular injection relative to T3 in heart
Type: functional
Conditions: not given

Structure (SMILES) | Relative ED50
N[C@@H](Cc1cc(I)c(Oc2ccc(O)c(Cc3ccc([N+](=O)[O-])cc3)c2)c(I)c1)C(=O)O | 0.9
N[C@@H](Cc1cc(I)c(Oc2ccc(O)c(Cc3ccc(O)nn3)c2)c(I)c1)C(=O)O | <0.1

Tested on: not listed separately
Assay: Binding affinity to the thyroid hormone receptor was determined in vitro in isolated nuclei of rat liver relative to 3,5,3' triiodothyronine
Type: tissue-based
Conditions: not given

Structure (SMILES) | Relative IC50
Nc1ccc(Cc2cc(Oc3c(I)cc(C[C@H](N)C(=O)O)cc3I)ccc2O)cc1 | 0.63
N[C@@H](Cc1cc(I)c(Oc2ccc(O)c(Cc3ccc([N+](=O)[O-])cc3)c2)c(I)c1)C(=O)O | 20
N[C@@H](Cc1cc(I)c(Oc2ccc(O)c(Cn3ccc(=O)cc3)c2)c(I)c1)C(=O)O | 0.25
N[C@@H](Cc1cc(I)c(Oc2ccc(O)c(Cc3ccc(O)cn3)c2)c(I)c1)C(=O)O | 20
Cc1cc(Cc2cc(Oc3c(I)cc(C[C@H](N)C(=O)O)cc3I)ccc2O)ccc1O | 7.4
N[C@@H](Cc1cc(I)c(Oc2ccc(O)c(Cc3ccc(O)nn3)c2)c(I)c1)C(=O)O | 2

Tested on: Rattus norvegicus
Assay: Percent increase in oxygen consumption after seven daily doses of test compound given intramuscularly, with concentration of compound at 3.3 mg/kg
Type: functional
Conditions: route intramuscular
Summary of the method: as §1

Structure (SMILES) | Increase [%]
N[C@@H](Cc1cc(I)c(Oc2ccc(O)c(Cc3ccc(O)nn3)c2)c(I)c1)C(=O)O | 19
